Experimental data as given in paper PMC9291769 (Chemmedchem, 2021).
Where “and” joins values, the source holds several entries; their conditions need not be identical. Identical values can stand only once.

Assays:
[1] = biological target: recombinant form of human IDO1 (rhIDO1) (Homo sapiens, UniProt P14902); test: rhIDO1 enzymatic assay; format: biochemical; details: read-out: rhIDO1 inhibition
In short: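 Recombinant human IDO1 inhibitor-screening kit: 10 µM test compound in complete reaction buffer, 45 min at 37 °C. Stopped with 30% (w/v) CCl₃COOH, heated 50 °C for 15 min and centrifuged. Supernatant was mixed 1:1 with 2% p-dimethylaminobenzaldehyde in acetic acid, and kynurenine pigment read at 490 nm. The kit's positive inhibition control was included. Mean ± SEM, three experiments in triplicate.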

holo-IDO1 = holo-IDO1 (Homo sapiens, UniProt P14902); test: Heme detection; format: binding; details: 1 μM holo-IDO1, 120 min, 37 °C; VS9 different concentrations, epacadostat 20 μM
Sequence of holo-IDO1 (P14902 whole entry): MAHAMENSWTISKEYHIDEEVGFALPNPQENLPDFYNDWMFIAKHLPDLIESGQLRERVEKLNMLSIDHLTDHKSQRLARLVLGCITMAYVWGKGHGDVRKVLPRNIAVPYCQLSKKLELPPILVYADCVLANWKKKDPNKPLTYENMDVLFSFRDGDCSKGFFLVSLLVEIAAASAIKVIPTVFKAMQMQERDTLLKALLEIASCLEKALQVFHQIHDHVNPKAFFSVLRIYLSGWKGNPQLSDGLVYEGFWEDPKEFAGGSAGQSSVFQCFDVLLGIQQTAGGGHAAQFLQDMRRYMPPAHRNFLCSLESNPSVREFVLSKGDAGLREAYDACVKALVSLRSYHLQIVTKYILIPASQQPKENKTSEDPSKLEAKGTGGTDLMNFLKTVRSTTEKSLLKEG
In short: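 1 µM holo-IDO1 in 100 mM potassium phosphate (pH 7.2) with 1 mM CHAPS was incubated with varying test-compound concentrations, or 20 µM reference inhibitor, for 120 min at 37 °C. Samples were diluted 100-fold, and free heme was measured with a hemin detection kit at 570 nm. Values are relative to untreated, mean of n=3 ± SD.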

TDO (P1.TDO) = TDO (P1.TDO) (Homo sapiens, UniProt P48775); test: IDO1 and TDO selectivity assay, P1.TDO cells; format: cell-based; details: 10 μM, 16 h
Sequence of TDO (P1.TDO) (P48775 whole entry): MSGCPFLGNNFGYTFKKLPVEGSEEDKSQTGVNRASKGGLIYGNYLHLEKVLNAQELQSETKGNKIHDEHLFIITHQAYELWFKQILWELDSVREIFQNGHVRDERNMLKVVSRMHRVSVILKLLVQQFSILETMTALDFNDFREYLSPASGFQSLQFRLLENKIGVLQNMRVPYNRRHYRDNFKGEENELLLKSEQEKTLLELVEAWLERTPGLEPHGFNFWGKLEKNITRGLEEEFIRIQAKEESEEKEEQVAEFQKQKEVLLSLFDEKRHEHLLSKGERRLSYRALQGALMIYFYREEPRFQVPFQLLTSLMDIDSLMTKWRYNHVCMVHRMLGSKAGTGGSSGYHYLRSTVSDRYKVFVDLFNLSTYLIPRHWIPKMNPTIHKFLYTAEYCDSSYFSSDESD
In short: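 Mouse mastocytoma P815-derived P1.HTR cells, stably electroporated with a human TDO plasmid and selected in puromycin, grown in IMDM with 1 mM glutamine and penicillin/streptomycin, used at ≤10th passage. Cells incubated 16 h with 10 μM test compound; DMSO vehicle as control. Supernatant L-Kyn measured by HPLC-UV (C18 column) against a calibration curve, detection limit 0.05 μM. Triplicate.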

MTT cell viability assay = format: cell-based, human; details: human, A375 cells, Cell viability [%] @ 10 μM±SD
In short: (§1)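 A375 cells were kept in high-glucose DMEM with 10% heat-inactivated FBS, 2 mM L-glutamine and pen/strep. Cells were seeded at 0.5×10^5/well and exposed to 10 µM test compound for 48 h at 37 °C, 5% CO₂, then given MTT. Viability = 100(x−y)/(z−y), where x, y and z are absorbance of treated, resting and untreated cells. Mean ± SD, ≥3 experiments in triplicate.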

A375 cells = test: MTT cell viability assay; format: cell-based, human; details: 48 h
In short: as §1

[2] = In vitro metabolic stability in rat liver S9 fraction; format: in vitro ADME; details: rat liver S9 with NADPH, 5 μM substrate, 37 °C
In short: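 Pooled male Sprague Dawley rat liver S9 (1.5 mg/mL final protein) was used in 50 mM Tris pH 7.4 with 3.3 mM MgCl₂, 1.3 mM β-NADP, 3.3 mM glucose 6-phosphate, 0.4 U/mL G6PDH and 1% acetonitrile. Test compound was 5 µM, shaken 60 min at 37 °C. Controls lacked S9 or cofactors. Reactions were stopped with ice-cold acetonitrile and centrifuged; residual substrate was measured.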

IDO1 = IDO1 (Homo sapiens, UniProt P14902); test: Cellular IDO1 inhibition; format: cell-based; details: A375 cell line, IFN-γ, 48 h
Sequence of IDO1 (P14902 whole entry): as the sequence (P14902 whole entry) above
In short: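 A375 cells (0.5×10^5/well) were grown overnight, then given test compound (serial dilutions 0.01–30 µM, or single 10 µM) with human IFN-γ (500 U/mL final) and 0.1% DMSO for 48 h. Medium was deproteinized with 20% CCl₃COOH. L-Kyn was quantified by C18 HPLC at 330 nm against a calibration curve; % inhibition was taken versus basal levels. IC50s came from concentration-response curves, ≥3 experiments in triplicate.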

Sequence of recombinant form of human IDO1 (rhIDO1) (P14902 whole entry): as above

O=C(NCc1nnc2ccc(C(F)(F)F)cn12)c1cccc2cn[nH]c12 [Compound 2, N‐((6‐(Trifluoromethyl)‐[1,2,4]triazolo[4,3‐a]pyridin‐3‐yl)methyl)‐1H‐indazole‐7‐carboxamide]
inhibition at 10 µM [1]: 54.6 ± 3.1% | levels of free heme after incubation with IDO1 (holo-IDO1): did not increase the levels of free heme | Kyn levels in P1.TDO cells (TDO (P1.TDO)): not able to induce a reduction of Kyn levels in P1.TDO | viability at 48 h, 10 μM (MTT cell viability assay): 91 ± 9.9% | Cell viability [%] @ 10 μM±SD (A375 cells): 87±18.3% | Residual peak area after RLS9 incubation (60 min) [2]: higher than 99% | IDO cellular assay inhibition [%] @ 10 μM±SD (IDO1; 10 μM, L-Kyn by HPLC): 42±9% | IC50 (IDO1; IC50±SD [μM]): 2.6 µM and 2.8 µM
